The results in this text go back to ChEMBL document CHEMBL1142668, “Synthesis and biological evaluation of neutral and zwitterionic 3-carboranyl thymidine analogues for boron neutron capture therapy” (J Med Chem, 2005).

For one data set, the system named is L929. The experiment in a line: Mean phosphorylation rate of 10 uM compound by recombinant human thymidine kinase 1 (cytosolic) expressing wild type L929 tumor cells. The data set is classed as functional. In outline: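 Purified recombinant human TK1 (50 ng) with 10 µM substrate, final DMSO 1%, 100 µM ATP spiked with 0.03 µM [γ-32P]-ATP, in 50 mM Tris-HCl pH 7.6, 5 mM MgCl2, 125 mM KCl, 10 mM DTT, 0.5 mg/mL BSA. Run at 37 °C for 20 min, then 95 °C for 2 min. Products separated by PEI-cellulose TLC and read by phosphorimager. Rate expressed relative to thymidine, using one enzyme batch.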

The nature of data set [1]: Mean retention time in reversed phase HPLC (RP-18). In kind it is ADME.

Regarding “3-[2-(7-Amino-closo-m-carboran-1-yl)-ethan-1-yl]thymidine”, in the data set on L929 (Mus musculus), the Phosphorylation rate was 71.9%.
As for “3-[2-(7-Amino-closo-m-carboran-1-yl)ethoxyethyl]thymidine”, the Phosphorylation rate with L929 (Mus musculus) came out at 48.4%.
Take “3-[6-(7-Ammonium-nido-m-carboran-1-yl)hexan-1-yl]-thymidine”: the Phosphorylation rate in the data set on L929 (Mus musculus) came out at 45.4%.
“3-[5-(7-Amino-closo-m-carboran-1-yl)hexan-1-yl]thymidine”: in the data set on L929 (Mus musculus), the Phosphorylation rate turned out to be 14.2%.
With “3-[4-(7-Amino-closo-m-carboran-1-yl)butan-1-yl]thymidine”, the Phosphorylation rate in the data set with L929 (Mus musculus) stood at 58%.
In turn, `C#CCn1c(=O)c(C)cn([C@H]2CC(O)[C@@H](CO)O2)c1=O` (single isomer, unassigned) showed a Retention time in data set [1] of 11.79 min. In addition, the Phosphorylation rate in the data set with L929 worked out at 102%.
On to “3-[3-(7-Ammonium-nido-m-carboran-1-yl)propan-1-yl]-thymidine”, for which, in the data set with L929 (Mus musculus), the Phosphorylation rate was 64.6%.
Regarding “3-[2-(7-Ammonium-nido-m-carboran-1-yl)ethoxyethyl]-thymidine”, the Phosphorylation rate with L929 (Mus musculus) came to 75.1%.
Take “3-[2-(7-Ammonium-nido-m-carboran-1-yl)ethan-1-yl]-thymidine”: the Phosphorylation rate in the data set with L929 (Mus musculus) worked out at 89.4%.
Still for that read-out and setting: next, N5-20H: 41%; “3-[5-(7-Ammonium-nido-m-carboran-1-yl)pentan-1-yl]thymidine”: 50.7%; “3-[4-(7-Ammonium-nido-m-carboran-1-yl)butan-1-yl]-thymidine”: 63.8%.
Regarding `Cc1cn([C@H]2C[C@H](O)[C@@H](CO)O2)c(=O)[nH]c1=O` [DOXRIBTIMINE], the Retention time in data set [1] is recorded as 8.72 min. For the same compound, the Phosphorylation rate with L929 was 100%.
As to “3-[(closo-o-Caboran-1-yl)methyl]thymidine”, the Phosphorylation rate in the data set on L929 (Mus musculus) is 9.6%.
In data set [1], `Cc1cn([C@H]2C[C@H](N=[N+]=[N-])[C@@H](CO)O2)c(=O)[nH]c1=O` [ZIDOVUDINE] gave a Retention time of 12.22 min. For the same compound, the Phosphorylation rate with L929 is 52%.
For “3-[3-(7-Amino-closo-m-carboran-1-yl)propan-1-yl]thymidine”, the Phosphorylation rate in the data set on L929 (Mus musculus) is 58.2%.
Still for that read-out and setting: next, “3-[5-(7-Amino-closo-m-carboran-1-yl)pentan-1-yl]thymidine”: 45.1%.
